High-throughput results from PubChem.
PG9 Ab binder: small molecules binding HIV-1 gp120 antibody PG9; TR-FRET gp120-PG9 antibody binding; inhibition, % at 6.7 µM; hit rate 0.43% among 360,000; AID 624416; in the data active means inhibition above about 8.5%
NR2E3 ag-1: agonists of human NR2E3 nuclear receptor; inhibition of corepressor binding, % at 3.98 µM; hit rate 0.35% among 360,000; CHO-S Gal4-NCOR/VP16-NR2E3 two-hybrid, luciferase; AID 602229;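 active means inhibition above the mean of all tested compounds plus 3 SD, cut at about 70% in these data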;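 further: higher means lower luciferase signal from less NR2E3 corepressor binding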
Target sequence (Q9Y5X4 whole entry, looked up, the tested form may be a part): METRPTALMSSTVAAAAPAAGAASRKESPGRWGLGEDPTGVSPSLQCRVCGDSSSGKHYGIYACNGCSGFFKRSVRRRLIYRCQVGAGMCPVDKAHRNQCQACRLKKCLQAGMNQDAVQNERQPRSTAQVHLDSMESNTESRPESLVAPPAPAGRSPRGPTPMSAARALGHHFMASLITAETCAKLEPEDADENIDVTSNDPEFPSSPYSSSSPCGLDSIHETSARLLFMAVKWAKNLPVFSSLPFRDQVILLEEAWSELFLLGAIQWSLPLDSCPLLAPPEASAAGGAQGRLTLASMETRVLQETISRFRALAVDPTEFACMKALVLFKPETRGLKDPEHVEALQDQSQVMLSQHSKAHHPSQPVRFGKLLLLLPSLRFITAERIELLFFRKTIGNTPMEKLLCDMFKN
NR1D1 modulator: modulators of human Rev-erb alpha DNA binding; activity, % at 10 µM; Rev-erbα–FITC-DNA binding, fluorescence polarization, 90 min; hit rate 0.79% among 370,000; P20393; AID 1259318;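 active means activity above about 14%, limit read from the data; passing the limit was not always enough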
NR2E3 ag-2: NR2E3 (human) agonism | GST-NR2E3/biotin-RetCOR TR-FRET, 1536-well | inhibition of corepressor binding, % at 4.78 µM | hit rate 0.12% among 320,000 | AID 2300;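 active means percent inhibition above the cutoff of mean plus 3 SD of all tested compounds, set per screening campaign, cut at about 20% in these data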
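Material – GST-tagged NR2E3 plus biotinylated RetCOR corepressor · Quantity – NR2E3 fusion 1.35 nM · Times – 5 h incubation at 4 °C · Medium – pH 7.5 Tris-based buffer · Technique – TR-FRET, Eu(K)-anti-GST donor, streptavidin-D2 acceptor, ex 340, em 617/671 nm · Benchmarks – high control biotin, low control 0.6% DMSO · Format – 1536-well plates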
NR2E3 ag confirm: NR2E3 agonism confirmed in two-hybrid assay; shares compounds with NR2E3 ag-1; CHO-S mammalian two-hybrid NR2E3-NCOR, luciferase luminescence; inhibition, % at 3.98 µM; hit rate 51% among 2,300; AID 624378;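 active means average inhibition above a cutoff equal to the mean inhibition of all tested compounds plus one SD, cut at about 70% in these data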
VP16 counter: GAL4-VP16 reporter inhibition in NR2E3 agonist counterscreen; shares compounds with NR2E3 ag-1; CHO-S GAL4-VP16 luciferase reporter, luminescence; inhibition, % at 3.98 µM; hit rate 29% among 2,300;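 active means mean inhibition above a cutoff equal to the average over all tested compounds plus one standard deviation, cut at about 70% in these data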;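 further: luciferase from a UAS reporter driven by GAL4-VP16 transactivation; higher means less reporter light so more repression of VP16 activity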
Hits are given with their value; - = inactive; . = no result given. Compounds with a hit are over-represented: about 1.5% of the library has one in this group of screens.

SMILES	PG9 Ab binder	NR2E3 ag-1	NR1D1 modulator	NR2E3 ag-2	NR2E3 ag confirm	VP16 counter
Cn1nc(CC(=O)Nc2ccc(N3CCN(C(=O)OC(C)(C)C)CC3)cc2)c2ccccc2c1=O	-	76	-	-	90	79
COc1ccccc1CNc1nc(NCc2ccc(C)cc2C)c2sccc2n1	.	-	.	.	-	-
COc1cc(C)c(NC(=O)COc2cccc3c2OC(C)(C)C3)cc1OC	.	-	.	-	-	-
C[C@H](O)[C@@H]1CN2CCc3ccc(N4CCOCC4)cc3[C@@H]2C[C@@H]1N(C)C(=O)c1ccco1	.	.	-	.	.	.
Cc1ccc(-c2ccc(S(=O)(=O)Nc3cccnc3)cc2)cc1	-	-	-	-	84	-
Cc1ccc(C(=O)CCC(=O)N2CCN(c3ccccc3O)CC2)cc1	-	-	-	-	-	-
O=CN1CCN(c2c([N+](=O)[O-])c(=O)oc3ccccc23)CC1	-	-	-	-	.	.
CC(=O)Nc1ccccc1OCC(=O)c1cc(C)n(Cc2cccs2)c1C	-	90.2	-	-	93.0	72.5
COc1ccc(-n2c(SCC(=O)Nc3ccc4c(c3)OCO4)nc3ccccc3c2=O)cc1	-	-	-	-	.	.
COc1cccc2sc(Nc3nc(-c4ccccn4)cs3)nc12	.	97	.	-	100	-
C=CCN(C(=O)[C@@H](C1CC1)[C@@H](O)c1ccc2ccccc2c1)c1ccccc1	.	.	-	.	.	.
CCOc1ccc(NC(=O)c2ccc3c(SCC(=O)O)c4c(nc3c2)CCCC4)cc1	-	-	-	-	.	.
c1ccc2c(c1)[nH]c1c(N3CCCC3)ncnc12	-	-	-	-	-	-
COCC1CCN(C(=O)c2cc(COc3cccc4cnccc34)on2)CC1	-	90	-	-	72	-
COC(=O)[C@]12C[C@H](CC(=O)NCC3CCCCC3)C(=O)N(Cc3ccccc3)C1=C[C@H](C1CCCC1)O[C@@H]2C	-	.	-	.	.	.
O=C(CCCN1C(=O)/C(=C/c2ccccc2Cl)SC1=S)NNC(=O)c1cccnc1	-	-	-	-	-	-
Cc1cc(C(=O)COc2cccnc2[N+](=O)[O-])c(C)n1Cc1cccs1	-	-	-	-	73.2	-
COc1ccc(NC(=O)c2oc3ccccc3c2NC(=O)c2ccc(OC)c(OC)c2)c(OC)c1	-	-	-	.	.	.
CCOC(=O)c1c(SCC(=O)Nc2nccs2)nc(C)c(C)c1C	-	-	-	.	.	.
Cc1ccc(S(=O)(=O)Nc2cccc3cccnc23)cc1	-	97	-	-	-	-
c1ccc(-c2nnc(SCc3nc4ccccc4[nH]3)n2Cc2ccco2)cc1	-	-	-	-	.	.
NC1CCCCC1N=Cc1c(O)n(CCc2ccc(F)cc2)c(=O)[nH]c1=O (stereo not given)	-	-	-	.	.	.
CC(OC(=O)c1cc(Br)ccc1O)C(=O)Nc1ccc(S(=O)(=O)N2CCCC2)cc1 (stereo not given)	-	-	-	-	-	-
Oc1ccccc1N=Cc1ccc[nH]1	-	-	-	-	-	-
COC(=O)C1=C(C)NC(C)=C(C(=O)OC)C1C(=O)OCC(=O)c1ccc(Br)cc1	-	-	-	-	.	.
SMILES	PG9 Ab binder	NR2E3 ag-1	NR1D1 modulator	NR2E3 ag-2	NR2E3 ag confirm	VP16 counter
COc1ccc([C@@H]2C[C@H]3[C@@H](CN2S(=O)(=O)c2ccccc2)C(=O)C[C@@H](c2cccc(Cl)c2)N3S(=O)(=O)c2ccc(C)cc2)cc1	.	-	.	.	72	-
CCOC(=O)/C(C#N)=C/c1cc(C)n(-c2ccccc2)c1C	-	-	-	-	.	.
C=C[C@@]1(C)CC(=O)[C@@]2(O)[C@](C)(O1)[C@@H](OC(C)=O)[C@@H](O)C1C(C)(C)CC[C@H](O)[C@@]12C (stereo not given in full)	.	.	-	.	.	.
O=C(Nc1ccc(Cn2cccn2)cc1)c1ccc(COc2ccccc2Br)cc1	-	-	-	-	86	-
OC(c1cccc(OCc2ccccc2)c1)c1nnc(-c2ccccc2)o1 (stereo not given)	-	87	-	-	92	76
Cc1ccc(CS(=O)(=O)c2ncc(Cl)c(C(=O)Nc3nnc(C(C)C)s3)n2)cc1	-	-	-	-	-	-
C#Cc1cccc(Nc2nc(NCc3ccccc3OC)nc3ccsc23)c1	-	-	-	.	92	75
COc1ccccc1CNc1ncnc2sccc12	-	100	-	-	92	76
O=C(CSc1nnc(-c2cccnc2)n1-c1ccccc1)c1ccccc1Cl	.	.	-	.	.	.
COc1cc(NS(=O)(=O)c2ccc(C)cc2)c2ncccc2c1	-	82	-	-	-	-
CCOC(=O)CNC(=O)CSc1nc(C)cc(C)c1C#N	-	-	-	-	.	.
